{"source": "paper PMC6207247", "about": "(Clinical Pharmacology : Advances and Applications, 2018)", "key": {"clotting time (INR)": {"system": "clotting time (INR)", "assay": "International normalized ratio", "assay_type": "in vivo, human", "details": "50 mg dose, Japanese and Caucasian"}, "clotting time (aPTT)": {"system": "clotting time (aPTT)", "assay": "Activated partial thromboplastin time", "assay_type": "in vivo, human", "details": "50 mg dose"}, "thrombin generation": {"system": "thrombin generation", "assay": "Ex vivo thrombin generation", "assay_type": "in vivo, human", "details": "after apixaban administration, greatest change", "how_it_was_run": "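For thrombin generation, the same dosing design applied, with platelet-poor plasma (double centrifugation, 2,500 g, 4°C) sampled 3, 6, 12 and 24 h postdose. Thrombin over time came from cleavage of a slow-reacting fluorogenic substrate against a paired calibration sample. Lag time, time to peak, peak thrombin and endogenous thrombin potential were derived from the curve and summarised as % change from baseline by group, dose and time.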"}, "clotting time (mPT)": {"system": "clotting time (mPT)", "assay": "Modified prothrombin time", "assay_type": "in vivo, human", "details": "50 mg single dose, Japanese and Caucasian"}, "[1]": {"system": "clotting times and thrombin generation", "assay": "Time course of pharmacodynamic measures", "assay_type": "in vivo, human"}, "[2]": {"details": "patients with atrial fibrillation, population PK; cited from earlier work"}, "[3]": {"assay": "Single-dose pharmacokinetics of apixaban in plasma and urine", "assay_type": "in vivo, human", "details": "for dose proportionality of exposure: Japanese and Caucasian; for CL renal / half-life: male, human, oral; for CL renal: plasma and urine, renal clearance; for half-life: plasma"}, "[4]": {"assay": "Safety and tolerability assessment", "assay_type": "in vivo, human", "details": "for bleeding time: same subject", "how_it_was_run": "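Subjects stayed in clinic ≥72 h per period and avoided alcohol, grapefruit, caffeine and fecal-occult-interfering foods up to Day 4. Safety was assessed by adverse-event review (MedDRA v8.1, by organ class, ethnic group and dose), vital signs, ECGs, physical exams, serum chemistry, liver function, blood counts, urinalysis, fecal occult blood and template-device bleeding time.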"}}, "note": "“Also recorded” adds a separate entry of the source.", "data": [{"smiles": "COc1ccc(-n2nc(C(N)=O)c3c2C(=O)N(c2ccc(N4CCCCC4=O)cc2)CC3)cc1", "note": "[apixaban, 1-(4-methoxyphenyl)-7-oxo-6-(4-(2-oxopiperidin-1-yl)phenyl)-4,5,6,7-tetrahydro-1H-pyrazolo[3,4-c]pyridine-3-carboxamide]", "values": [{"measurement": "INR, increase from baseline", "setting": "clotting time (INR)", "value": "50%–64%"}, {"measurement": "aPTT, mean maximum increase from baseline", "setting": "clotting time (aPTT)", "value": "~ 25%"}, {"measurement": "ETP, decrease from baseline", "setting": "thrombin generation", "value": 49, "unit": "%"}, {"measurement": "LAG, increase from baseline (up to)", "setting": "thrombin generation", "value": "approximately 178%"}, {"measurement": "PEAK, decrease from baseline", "setting": "thrombin generation", "value": 86, "unit": "%"}, {"measurement": "TTP, increase from baseline (up to)", "setting": "thrombin generation", "value": "~142", "unit": "%"}, {"measurement": "mPT, mean maximum increase from baseline", "setting": "clotting time (mPT)", "value": "226%–229%"}, {"measurement": "duration of pharmacodynamic effects", "setting": "[1]; 25 and 50 mg dose panels", "value": "> 24", "unit": "h"}, {"measurement": "time for which changes in TG parameters and mPT were evident", "setting": "[1]; after apixaban administration", "value": "≥ 12", "unit": "h"}, {"measurement": "time until changes in pharmacodynamic measures were evident", "setting": "[1]; after apixaban administration, Japanese and Caucasian", "value": "≤ 30", "unit": "min"}, {"measurement": "time to nearing baseline values of pharmacodynamic measures", "setting": "[1]; doses ≤10 mg", "value": "12 to 24", "unit": "h"}, {"measurement": "time of peak values of pharmacodynamic measures", "setting": "[1]; postdose", "value": "approximately 3 h"}, {"measurement": "apixaban clearance lower in Japanese patients compared to the overall population", "setting": "[2]", "value": 15, "unit": "%"}, {"measurement": "higher exposure corresponding to the lower clearance in Japanese patients", "setting": "[2]", "value": 18, "unit": "%"}, {"measurement": "AUC values lower in Japanese than in Caucasian subjects", "setting": "[3]; 50 mg dose", "value": "20%–22%"}, {"measurement": "dose proportionality of exposure", "setting": "[3]; 2.5–10 mg dose range", "value": "increased the dose proportionally up to 10 mg; also recorded: increased in proportion to dose"}, {"measurement": "point estimates and 95% CIs for dose proportionality parameter b", "setting": "[3]; Cmax and AUC, both Japanese and Caucasian subjects, 2.5–50 mg", "value": "< 1"}, {"measurement": "dose proportionality of exposure", "setting": "[3]; across the 2.5–50 mg dose range", "value": "less than proportional to dose"}, {"measurement": "CL renal", "setting": "[3]; Caucasian subjects, across doses", "value": 13.3, "unit": "mL/min"}, {"measurement": "CL renal", "setting": "[3]; Japanese subjects, across doses", "value": 18.3, "unit": "mL/min"}, {"measurement": "half-life", "setting": "[3]; mean T1/2 values across doses, Caucasian subjects, 2.5–50 mg", "value": "8.9 to 16.1", "unit": "h"}, {"measurement": "half-life", "setting": "[3]; mean T1/2 values across doses, Japanese subjects, 2.5–50 mg", "value": "6.1 to 8.5", "unit": "h"}, {"measurement": "half-life", "setting": "[3]; mean half-life, Caucasian subjects, across doses", "value": "~13", "unit": "h"}, {"measurement": "half-life", "setting": "[3]; mean half-life, Japanese subjects, across doses", "value": "~8", "unit": "h"}, {"measurement": "headache, number of subjects", "setting": "[4]; Caucasian subjects who received apixaban", "value": "five"}, {"measurement": "subjects reporting AEs", "setting": "[4]; Caucasian subjects who received apixaban (11)", "value": 91.7, "unit": "%"}, {"measurement": "subjects reporting AEs", "setting": "[4]; Japanese subjects who received apixaban (five)", "value": 41.7, "unit": "%"}, {"measurement": "intensity of reported AEs", "setting": "[4]; all reported AEs", "value": "mild or moderate"}, {"measurement": "safety and tolerability", "setting": "[4]; ascending single oral doses 2.5–50 mg, Japanese and Caucasian healthy subjects", "value": "safe and well tolerated"}, {"measurement": "changes in vital signs or ECGs", "setting": "[4]; either group", "value": "no clinically relevant changes"}, {"measurement": "bleeding time", "setting": "[4]; 3.5 h after the 50 mg dose", "value": 30, "unit": "min"}, {"measurement": "bleeding time", "setting": "[4]; by 12 h after the 50 mg dose", "value": 9, "unit": "min"}, {"measurement": "total number of AEs reported", "setting": "[4]; subjects who received apixaban (12 Japanese, 12 Caucasian)", "value": 32}, {"measurement": "serious AEs or discontinuations due to AEs", "setting": "[4]; whole study", "value": "no serious AEs or discontinuations due to AEs"}]}]}
